Test results reported in ChEMBL document CHEMBL4028851, “Discovery of Potent Small-Molecule Inhibitors of Ubiquitin-Conjugating Enzyme UbcH5c from α-Santonin Derivatives” (J Med Chem, 2017).
Active and inactive are the calls of the source. The rule behind the calls is not given here.

Key:
Rattus norvegicus [1] = experiment: Antiarthritic activity in Wistar rat Freund's adjuvant-induced arthritis model assessed as reduction in hind paw swelling at 5 to 20 mg/kg, po qd administered on day 10 to 20 postimmunization measured every 2 to 3 days during compound dosing; type: functional, organism-based
Procedure, shortened: (§1)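 Adjuvant arthritis was induced by intradermal CFA (0.1 mL) into the base of the left hind paw (day 0), with a boost 10 days later. Rats were dosed orally once daily at 5 or 20 mg/kg from day 10 to day 20, with 10 rats per group. Vehicle controls received 0.3% sodium carboxymethylcellulose. Two blinded observers scored the animals every 2 or 3 days. Data are mean ± S.E.M.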

[2] = AUC (0 to infinity) in Sprague-Dawley rat at 1 mg/kg, iv by LC-MS/MS analysis; type: ADME, organism-based; parameters: dose 1 mg/kg, time infinity, route intravenous; details: in vivo
Rattus norvegicus [3] = experiment: Antiarthritic activity in Wistar rat Freund's adjuvant-induced arthritis model assessed as reduction in arthritis index score at 5 to 20 mg/kg, po qd administered on day 10 to 20 postimmunization measured every 2 to 3 days during compound dosing; type: functional, organism-based; procedure, shortened: as §1
Rattus norvegicus [4] = experiment: Antiarthritic activity in Wistar rat Freund's adjuvant-induced arthritis model assessed as protection against body weight loss at 5 to 20 mg/kg, po qd administered on day 10 to 20 postimmunization measured every 2 to 3 days during compound dosing; type: functional, organism-based; procedure, shortened: as §1
[5] = AUC (0 to infinity) in Sprague-Dawley rat at 5 mg/kg, po via gavage by LC-MS/MS analysis; type: ADME, organism-based; parameters: dose 5 mg/kg, time infinity, route oral; details: in vivo
Procedure, shortened: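 Male Sprague-Dawley rats (about 200‒220 g), n = 6, fasted overnight; single oral gavage at 5 mg/kg as a suspension in 0.5% methylcellulose. Blood was drawn from the orbital artery into heparin tubes at 0.083–24 h. Plasma was analysed by LC/MS/MS (ESI, MRM). AUC(0-∞) came from noncompartmental analysis, reported as mean ± SD of six rats.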

[6] = Half life in rat whole blood at 5 uM; type: ADME
Procedure, shortened: (§2)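 Compound (5 µM final, from a 25 mM DMSO stock) was incubated at 37 °C in rat plasma (0–90 min) or rat whole blood (0, 5, 10, 30, 60, 90 min). Reactions were quenched with ice-cold acetonitrile, centrifuged, and the supernatants analysed.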

[7] = Oral bioavailability in Sprague-Dawley rat at 5 mg/kg via gavage by LC-MS/MS analysis; type: ADME, organism-based; details: in vivo
Procedure, shortened: (§3)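 Male Sprague-Dawley rats (about 200‒220 g; n = 6) were fasted overnight and gavaged with 5 mg/kg as a suspension in 0.5% methylcellulose. Blood was taken from the orbital artery at 0.083–24 h into heparin tubes. Plasma was quantified by LC/MS/MS (ESI, MRM), with noncompartmental analysis. Bioavailability was referenced to a 1 mg/kg iv dose. Values are mean ± SD.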

[8] = biological target: Ubiquitin-conjugating enzyme E2 D3 (Mus musculus) (UniProt P61079); experiment: Inhibition of UbcH5c in mouse b.End3 cells assessed as decrease in TNF-alpha-mediated IkB-alpha phosphorylation preincubated for 2 hrs followed by TNF-alpha stimulation for 20 mins by Western blot analysis; type: cell-based
Chain of Ubiquitin-conjugating enzyme E2 D3 (Mus musculus) (P61079 whole entry, looked up): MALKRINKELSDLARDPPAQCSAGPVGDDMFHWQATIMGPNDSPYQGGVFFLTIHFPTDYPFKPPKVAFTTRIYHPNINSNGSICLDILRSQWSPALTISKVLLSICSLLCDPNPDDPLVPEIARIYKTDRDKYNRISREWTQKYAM
Procedure, shortened: (§4)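 bEnd.3 cells (DMEM, 10% FBS) were pretreated with compound at 2.5, 5 or 10 µM for 2 h, then stimulated with 20 ng/mL TNF-α (15 min in the methods, 20 min in the legend). Lysates were run on 10% SDS-PAGE and immunoblotted for phospho-IκBα, IκBα, phospho-p65 and p65, with GAPDH as loading control.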

[9] = Half life in rat liver microsomes at 5 uM in preincubated for 3 mins followed by NADPH addition measured up to 90 mins; type: ADME, microsome
Procedure, shortened: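 Rat liver microsomes (0.5 mg/mL) were used in 100 mM potassium phosphate, pH 7.4, with compound at 5 µM final. After 3 min preincubation at 37 °C, an NADPH-generating system was added (4 mM MgCl2, 1 mM NADP+, 10 mM glucose 6-phosphate, 1 unit/mL G6PDH). Incubation continued for 0–90 min and was stopped with ice-cold acetonitrile.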

[10] = biological target: Ubiquitin-conjugating enzyme E2 D3 (Mus musculus) (UniProt P61079); experiment: Inhibition of UbcH5c in mouse b.End3 cells assessed as decrease in TNF-alpha-mediated p65 phosphorylation preincubated for 2 hrs followed by TNF-alpha stimulation for 20 mins by Western blot analysis; type: cell-based; procedure, shortened: as §4
[11] = Tmax in Sprague-Dawley rat at 5 mg/kg, po via gavage by LC-MS/MS analysis; type: ADME, organism-based; details: in vivo; procedure, shortened: as §3
[12] = biological target: Ubiquitin-conjugating enzyme E2 D2 (Homo sapiens) (UniProt P62837); experiment: Inhibition of UbcH5b (unknown origin) at 2.5 to 10 uM preincubated for 15 mins followed by E1, Ub and ATP addition measured after 40 mins by Western blot analysis
Chain of Ubiquitin-conjugating enzyme E2 D2 (Homo sapiens) (P62837 whole entry, looked up): as the sequence (P61079 whole entry, looked up) above, with N7H, S11N, D132E, S138A counted along it

[13] = Half life in rat plasma at 5 uM; type: ADME, cell-free; procedure, shortened: as §2
[14] = Clearance in Sprague-Dawley rat at 1 mg/kg, iv by LC-MS/MS analysis; type: ADME, organism-based; details: in vivo
Procedure, shortened: (§5)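 Male Sprague-Dawley rats (about 200‒220 g; n = 6) were fasted overnight and given a single 1 mg/kg iv dose in DMSO:castor oil:saline (3:3:94). Blood was sampled from the orbital artery into heparin tubes. Plasma was analysed by LC/MS/MS (ESI, MRM), and parameters came from noncompartmental analysis. Values are mean ± SD.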

[15] = biological target: Ubiquitin-conjugating enzyme E2 D3 (Mus musculus) (UniProt P61079); experiment: Inhibition of UbcH5c in mouse b.End3 cells assessed as decrease in TNF-alpha-mediated IkB-alpha phosphorylation at 10 uM preincubated for 2 hrs followed by TNF-alpha stimulation for 20 mins by Western blot analysis; type: cell-based; procedure, shortened: as §4
[16] = Half life in Sprague-Dawley rat at 1 mg/kg, iv by LC-MS/MS analysis; type: ADME, organism-based; details: in vivo; procedure, shortened: as §5
[17] = Cmax in Sprague-Dawley rat at 5 mg/kg, po via gavage by LC-MS/MS analysis; type: ADME, organism-based; parameters: dose 5 mg/kg, route oral; details: in vivo; procedure, shortened: as §3
[18] = biological target: Ubiquitin-conjugating enzyme E2 L3 (Homo sapiens) (UniProt P68036); experiment: Inhibition of UbcH7 (unknown origin) at 2.5 to 10 uM preincubated for 15 mins followed by E1, Ub and ATP addition measured after 40 mins by Western blot analysis
Chain of Ubiquitin-conjugating enzyme E2 L3 (Homo sapiens) (P68036 whole entry): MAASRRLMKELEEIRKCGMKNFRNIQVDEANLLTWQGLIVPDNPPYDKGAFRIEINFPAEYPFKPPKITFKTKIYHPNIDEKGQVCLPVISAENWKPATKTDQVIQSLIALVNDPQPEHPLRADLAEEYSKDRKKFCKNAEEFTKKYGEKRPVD

[19] = Half life in Sprague-Dawley rat at 5 mg/kg, po via gavage by LC-MS/MS analysis; type: ADME, organism-based; details: in vivo; procedure, shortened: as §3
in vitro = details: human, HEK-293T cells
[20] = biological target: Ubiquitin-conjugating enzyme E2 D1 (Homo sapiens) (UniProt P51668); experiment: Inhibition of UbcH5a (unknown origin) at 2.5 to 10 uM preincubated for 15 mins followed by E1, Ub and ATP addition measured after 40 mins by Western blot analysis
Chain of Ubiquitin-conjugating enzyme E2 D1 (Homo sapiens) (P51668 whole entry): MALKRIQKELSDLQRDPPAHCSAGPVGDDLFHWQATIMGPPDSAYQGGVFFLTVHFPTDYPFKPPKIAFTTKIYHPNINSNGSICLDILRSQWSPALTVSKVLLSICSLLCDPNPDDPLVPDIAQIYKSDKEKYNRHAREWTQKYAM

[21] = Binding affinity to IYHPNINSNGSICLDILR assessed as covalent adduct formation with Cys85 residues after 1 hr by LC/MS/MS analysis
[22] = Volume of distribution at steady state in Sprague-Dawley rat at 1 mg/kg, iv by LC-MS/MS analysis; type: ADME, organism-based; details: in vivo, read-out: Vdss; procedure, shortened: as §5

C=C1C(=O)O[C@H]2c3c(C)c(OCc4ccccc4Br)cc(C)c3CC[C@@H]12
Activity (Rattus norvegicus [1]): Active | AUC(0-inf) [2]: 408 ng·h/mL | Activity (Rattus norvegicus [3]): Active | Activity (Rattus norvegicus [4]): inactive | AUC(0-inf) [5]: 314 ng·h/mL | half-life at 5 µM [6]: 0.663 h | bioavailability [7]: 16.8% | inhibition [8]: Dose-dependent effect | half-life at 5 µM [9]: 2.11 h | inhibition [10]: Dose-dependent effect | Tmax [11]: 3.83 h | inhibition [12]: Active | half-life at 5 µM [13]: 1.43 h | clearance [14]: 41.3 mL/min/kg | inhibition [15]: Active | half-life [16]: 1.76 h | Cmax [17]: 42.2 ng/mL | inhibition [18]: Active | half-life [19]: 2.86 h | cytotoxicity at 5 µM (in vitro): < 20% | inhibition [20]: Active | Activity [21]: Active | Vd [22]: 6.26 L/kg
